Measured values: ChEMBL document CHEMBL1250466, “CLEFMA-an anti-proliferative curcuminoid from structure-activity relationship studies on 3,5-bis(benzylidene)-4-piperidones” (Bioorg Med Chem, 2010)
Activity calls are given as the source filed them. No cut-off for these calls is given here.

Assays:
[1] = Antiproliferative activity against human H441 cells assessed as decrease of hexosaminidase activity after 24 hrs; type: functional, cell-based; details: NCI-H441, 24 h
How it was run: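 H441 (NCI-H441) cells in McCoy's 5A with 5% heat-inactivated FBS, gentamicin 50 μg/ml, 37 °C, 5% CO2; 10×10^3 cells/well seeded, attached overnight. Compounds in DMSO (0.1% final) at 1, 10, 25, 100 μM for 24 h. Hexosaminidase substrate in citrate pH 5, 30 min 37 °C, stopped with glycine/EDTA pH 10.4, A405. Triplicate, repeated at least twice; IC50 from linear or exponential fit of concentration vs activity.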

NCI-H441 [2] = assay: Induction of autophagy in human H441 cells assessed as chromatin condensation at 1 to 10 uM after 24 by transmission electron microscopic analysis; type: functional, cell-based
How it was run: (§1)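 H441 cells exposed 24 h at 1 and 10 μM, then fixed 4 h at room temperature in 0.1 M cacodylate with 4% PFA and 2% glutaraldehyde. Post-fixed in 1% osmium tetroxide 1.5 h, dehydrated through a graded ethanol series, ultrasections stained with Sato's lead. Imaged by transmission electron microscopy at 2500×; untreated cells as controls.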

NCI-H441 [3] = assay: Induction of autophagy in human H441 cells assessed as blebbing of nuclear membrane at 1 to 10 uM after 24 by transmission electron microscopic analysis; type: functional, cell-based; how it was run: as §1
NCI-H441 [4] = assay: Induction of autophagosome formation in human H441 cells at 10 uM after 24 using monodansylcadaverine staining by fluorescent microscopic analysis; type: functional, cell-based
How it was run: (§2)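 H441 cells labeled with the autophagic-vacuole marker monodansylcadaverine after treatment and examined by fluorescence microscopy; autophagy inhibition tested with 3-methyladenine.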

NCI-H441 [5] = assay: Induction of autophagy in human H441 cells assessed as peri-nuclear accumulation of cell organelles at 1 to 10 uM after 24 by transmission electron microscopic analysis; type: functional, cell-based; how it was run: as §1
NCI-H441 [6] = assay: Induction of autophagy in human H441 cells assessed as large single-walled autophagic vacuoles at 1 to 10 uM after 24 by transmission electron microscopic analysis; type: functional, cell-based; how it was run: as §1
NCI-H441 [7] = assay: Induction of autophagy in human H441 cells assessed as peri-nuclear accumulation of mitochondria at 1 to 10 uM after 24 by transmission electron microscopic analysis; type: functional; how it was run: as §1
NCI-H441 [8] = assay: Induction of autophagy in human H441 cells assessed as double-membrane pre-autophagosomal structures containing cell organelles at 1 to 10 uM after 24 hrs by transmission electron microscopic analysis; type: functional, cell-based; how it was run: as §1
NCI-H441 [9] = assay: Induction of autophagosome formation in human H441 cells at 10 uM after 24 using monodansylcadaverine staining by fluorescent microscopic analysis in presence of 3-methyladenine; type: functional, cell-based; how it was run: as §2
PC-3 = assay: Antiproliferative activity against human PC3 cells assessed as decrease of hexosaminidase activity at 1 to 100 uM after 24 to 72 hrs; type: functional, cell-based
How it was run: (§3)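 Cells kept as for H441 but in RPMI 1640 with 5% heat-inactivated FBS and gentamicin 50 μg/ml; 10×10^3 cells/well seeded, attached overnight. Compounds in DMSO (0.1% final) at 1, 10, 25, 100 μM for 24, 48 and 72 h. Remaining cells read by hexosaminidase activity (substrate in citrate pH 5, 30 min 37 °C, glycine/EDTA pH 10.4 stop, A405) as percent of DMSO control; triplicate, repeated at least twice.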

NCI-H441 [10] = assay: Induction of apoptosis in human H441 cells assessed as caspase 3 activation by immunoblotting; type: functional, cell-based
PANC-1 = assay: Antiproliferative activity against human PANC1 cells assessed as decrease of hexosaminidase activity at 1 to 100 uM after 24 to 72 hrs; type: functional, cell-based; how it was run: as §3
NCI-H441 [11] = assay: Induction of apoptosis in human H441 cells assessed as caspase cleavage by immunoblotting; type: functional, cell-based
NCI-H441 [12] = assay: Induction of apoptosis in human H441 cells; type: functional, cell-based
MIA PaCa-2 = assay: Antiproliferative activity against human MIAPaCa2 cells assessed as decrease of hexosaminidase activity at 1 to 100 uM after 24 to 72 hrs; type: functional, cell-based; how it was run: as §3
NCI-H441 [13] = assay: Induction of apoptosis in human H441 cells assessed as caspase 3/7 activation by immunoblotting; type: functional, cell-based

| Structure (SMILES) | IC50 [1] [µM] | other results |
| --- | --- | --- |
| O=C1/C(=C/c2ccccc2Br)CNC/C1=C\c1ccccc1Br | 6 |  |
| O=C1/C(=C/c2ccc(F)cc2)CNC/C1=C\c1ccc(F)cc1 | 45.7 |  |
| CN(C)c1ccc(/C=C2\CNC/C(=C\c3ccc(N(C)C)cc3)C2=O)cc1 | 101 |  |
| O=C1/C(=C/c2ccccc2F)CNC/C1=C\c1ccccc1F | 44 | Activity (NCI-H441 [2]): inactive; Activity (NCI-H441 [3]): Active; Activity (NCI-H441 [4]): Active; Activity (NCI-H441 [5]): Active; Activity (NCI-H441 [6]): Active; Activity (NCI-H441 [7]): Active; Activity (NCI-H441 [8]): Active; Activity (NCI-H441 [9]): inactive |
| O=C(O)/C=C/C(=O)N1C/C(=C\c2ccccc2F)C(=O)/C(=C/c2ccccc2F)C1 | 29 |  |
| O=C1/C(=C/c2ccccc2F)CN(C(=O)c2ccccc2C(=O)O)C/C1=C\c1ccccc1F | 56 |  |
| CC(=O)N1C/C(=C\c2ccccc2F)C(=O)/C(=C/c2ccccc2F)C1 | 54 |  |
| O=C(CCC(=O)N1C/C(=C\c2ccccc2F)C(=O)/C(=C/c2ccccc2F)C1)N[C@@H]1[C@@H](O)[C@H](O)[C@@H](CO)O[C@H]1O | 79 |  |
| Cc1ccc(S(=O)(=O)N2C/C(=C\c3ccccc3F)C(=O)/C(=C/c3ccccc3F)C2)cc1 | 50 |  |
| O=C1/C(=C/c2ccccc2F)CN(C(=O)C2CCCCC2C(=O)O)C/C1=C\c1ccccc1F (configuration not stated) | 55 |  |
| O=C(O)CCCC(=O)N1C/C(=C\c2ccccc2F)C(=O)/C(=C/c2ccccc2F)C1 | 60 |  |
| O=C1/C(=C/c2ccccc2Cl)CNC/C1=C\c1ccccc1Cl | 5 |  |
| CCCCCCCCCCCC/C=C/C(CC(=O)O)C(=O)N1C/C(=C\c2ccccc2F)C(=O)/C(=C/c2ccccc2F)C1 (configuration not stated) | 47 |  |
| CCCCCCCCCCCCCCCC/C=C/C(CC(=O)O)C(=O)N1C/C(=C\c2ccccc2F)C(=O)/C(=C/c2ccccc2F)C1 (configuration not stated) | 84 |  |
| CCCCCCCCCC/C=C/C(CC(=O)O)C(=O)N1C/C(=C\c2ccccc2F)C(=O)/C(=C/c2ccccc2F)C1 (configuration not stated) | 58 |  |
| O=CN1C/C(=C\c2ccccc2F)C(=O)/C(=C/c2ccccc2F)C1 | 49 |  |
| O=C1/C(=C/c2ccc(Cl)cc2)CNC/C1=C\c1ccc(Cl)cc1 | 87 |  |
| O=C(CN1C/C(=C\c2ccccc2F)C(=O)/C(=C/c2ccccc2F)C1)NCc1ccc(F)cc1 | 46 |  |
| O=C(O)CCC(=O)N1C/C(=C\c2ccccc2F)C(=O)/C(=C/c2ccccc2F)C1 | 69 |  |
| CCCCCCCCCCCCCCCCNC(=O)CCC(=O)N1C/C(=C\c2ccccc2F)C(=O)/C(=C/c2ccccc2F)C1 | 64 |  |
| O=C1/C(=C/c2cccc(Cl)c2)CNC/C1=C\c1cccc(Cl)c1 | 50 |  |
| O=C(O)/C=C\C(=O)N1C/C(=C\c2ccccc2Cl)C(=O)/C(=C/c2ccccc2Cl)C1 | 1 | Activity (NCI-H441 [2]): inactive; Activity (PC-3): Active; Activity (NCI-H441 [10]): inactive; Activity (NCI-H441 [3]): Active; Activity (NCI-H441 [4]): Active; Activity (NCI-H441 [5]): Active; Activity (NCI-H441 [6]): Active; Activity (NCI-H441 [7]): Active; Activity (PANC-1): Active; Activity (NCI-H441 [11]): inactive; Activity (NCI-H441 [12]): inactive; Activity (MIA PaCa-2): Active; Activity (NCI-H441 [8]): Active; Activity (NCI-H441 [9]): inactive; Activity (NCI-H441 [13]): inactive |
| O=C1/C(=C/c2ccccc2)CNC/C1=C\c1ccccc1 | 12 |  |
| O=C1/C(=C/c2ccccc2[N+](=O)[O-])CNC/C1=C\c1ccccc1[N+](=O)[O-] | 93 |  |
